# Reference: ChEMBL document CHEMBL4513216, “Probing the Open Global Health Chemical Diversity Library for Multistage-Active Starting Points for Next-Generation Antimalarials” (ACS Infect Dis, 2020)
# Assay: Toxicity liver stage against HepG2, at 10uM
# Assay type: cell-based
# Set-up: test concentration 10 uM, cell line HepG2-A16-CD81EGFP
# Conditions: human, HepG2-A16-CD81EGFP cells; read-out: INHIBITION
# In short: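 Uninfected HepG2-A16-CD81EGFP cells, 3 × 10^3 per well, 1536-well, plated on prespotted compound at 10 μM final, parasite-free screening media added to match infected plates; puromycin 10 μM positive, DMSO 0.5% negative; run in parallel with 48 h PbLuc assay at 37 °C, 5% CO2; viability by CellTiter-Glo luminescence, normalized to controls.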
row,SMILES,cytotoxicity at 10 µM [%]
1,CC1CCN(S(=O)(=O)NC(C)Cc2ccco2)CC1 (stereo not drawn),3.53
2,CCCNC(=O)c1cn(C(C)(C)C)c2ncccc12,-0.317
3,O=C(CCC1CCCC1)N1CCC(c2cc3ncccc3c(O)n2)CC1,-4.82
4,CN(C)c1cnn(CC(=O)N2CCN(c3ccccc3)CC2)c(=O)c1,-13.8
5,CC(C)(C)c1cc(CN2C[C@H]3CC[C@@H](C2)N(Cc2ccccn2)C3)n[nH]1,0.541
6,CC(C)Sc1ncccc1C(=O)NCc1ccc(CS(C)(=O)=O)cc1,3.78
7,Cc1ccc(C(=O)N2CCn3cc(CN(C)Cc4ccco4)nc3C2)o1,12.4
8,CCOc1ncccc1C(=O)N1CC=C(c2ccc(O)cc2)CC1,8.02
9,O=C1CN(c2ccc(CNC(=O)c3ccc[nH]3)cc2F)CCN1,1.28
10,Cc1ccc(CN(c2cc(C)nc3nc(C(F)(F)F)nn23)C2CC2)cc1,-4.12
11,COc1ccccc1OCc1cc(C(=O)NC[C@@H]2CCCN2)n[nH]1,-3.81
12,Cc1ccccc1C(C(=O)NCCn1cccc1)N(C)C (stereo not drawn),7.62
13,O=C(c1cccnc1)N1CCCC(c2ccnc3nccn23)C1 (stereo not drawn),6.2
14,CCN(CCO)Cc1ccc(Br)c2cccnc12,1.95
15,Cn1nnc2c1CCN(CC1CC1)C2COCc1ccccc1 (stereo not drawn),6.74
16,Cc1nc(CN2C(=O)CCC23CCN(Cc2ccco2)CC3)cs1,-105
17,Cc1nc(-c2cccnc2)ncc1C(=O)N1CCC(c2ncc[nH]2)CC1,0.626
18,CNc1nc(C(=O)NCc2cccnc2N(C)C2CCCCC2)cs1,-5.35
19,CCN1CCC(NC(=O)CN2CCCC2Cn2cc(C)cn2)CC1 (stereo not drawn),-8.84
20,CCc1cc(NCC(N)=O)nc(N2CCCCC2)n1,9.95
21,CCc1cc(C(C)Nc2nc(-c3cccnc3)nc3c2CNC3)on1 (stereo not drawn),16.9
22,Cc1ccc(C(=O)N2CCCCC2CNC(N)=O)cc1F (stereo not drawn),-6.56
23,COCc1nn(C(C)C)c2c1CCN(Cc1ccccn1)C2,8.04

row,SMILES,cytotoxicity at 10 µM [%]
1,CCOC(=O)Cn1cccc(S(=O)(=O)N2CCCC2)c1=O,13.4
2,Cc1nc(CN2CCN(C(=O)CCC(=O)c3ccccc3)CC2)no1,3.7
3,c1cnc(N2CCCC3(CCN(Cc4cccs4)C3)C2)nc1 (stereo not drawn),2.58
4,COc1cc(F)c(-n2cnc(CCNC(C)=O)c2)cc1F,-12.1
5,COCC1CN(S(=O)(=O)c2ccccc2)Cc2ncnn2C1 (stereo not drawn),-117
6,CC(C)(C)NC(=O)CNc1ncccn1,-5.09
7,CC(NC(=O)CCn1cncn1)c1nnc2n1CCCCC2 (stereo not drawn),-9.26
8,CC(=O)N1CCCC(C(=O)c2cnn(-c3ccc(F)cc3)c2N)C1 (stereo not drawn),5.82
9,CCc1c(C(=O)N2CCCC(N(C)C)C2)cnn1C(C)(C)C (stereo not drawn),-0.088
10,Cc1cc(O)c(OCC(=O)Nc2nc3c(s2)CCCCC3)cn1,3.93
11,Cc1cnc(N2CCCC3(CCN(Cc4csc(C)n4)C3=O)C2)nc1 (stereo not drawn),-5.15
12,CN1CCOC(CNCC(=O)NCCC2=CCCCC2)C1 (stereo not drawn),-3.57
13,c1cnn(CCNCCCOc2ccc3c(c2)OCO3)c1,7.61
14,Cc1cc(C)cc(-c2cc(C3CCOC3)c(C#N)c(N)n2)c1 (stereo not drawn),1.44
15,CCc1nc(CCNC(=O)NC2CCN(C(C)C)C2)sc1C (stereo not drawn),-7.63
16,CSCCC1c2nc[nH]c2CCN1Cc1ccccc1C#N (stereo not drawn),-1.57
17,Cc1cc(C(=O)NCc2cccs2)nc(N2CCCC2)n1,-0.438
18,COc1c(C2CCCN2C(=O)CCNc2ncccn2)c(C)nn1C (stereo not drawn),-5.1
19,Cc1cnn(CCNCc2ccccc2F)c1,-9.54
20,Cc1cc(C(=O)N2CCCC(c3nccn3Cc3ccncc3)C2)no1 (stereo not drawn),0.471
21,CC(CO)NS(=O)(=O)c1cccc(C(C)C)c1 (stereo not drawn),-20
22,CC(C)Cc1cc(C(=O)NCCn2nc3ccccn3c2=O)[nH]n1,-16.3
23,CN(C)c1ccc(C(=O)N2CCCC(n3cccn3)C2)cn1 (stereo not drawn),-11.5

row,SMILES,cytotoxicity at 10 µM [%]
1,CC(C)c1nc(CN(C)C(=O)C(O)c2ccc(Cl)cc2)cs1 (stereo not drawn),-150
2,O=C1C[C@H]2[C@@H](CCN2C(=O)Cc2ccsc2)N1Cc1cccnc1,-0.331
3,c1cnn(CC2CN(CC3CCCC3)CCO2)c1 (stereo not drawn),-2.55
4,Cc1ccc(NC(=O)C2CSCN2C(=O)c2cnccn2)c(C)c1 (stereo not drawn),-8.6
5,O=C(COc1cc(Cl)cc(Cl)c1)NCc1nncn1C1CC1,-11.5
6,CC(C)n1c2ccccc2c2c1cc(C(=O)O)n2C(=O)N(C)C,-94.3
7,CCN1C[C@@H]2[C@@H](OC)CCN(S(=O)(=O)c3cccnc3)[C@@H]2C1,-77
8,COC(=O)c1cc(C)nc(N2CCN(Cc3ccn(C(C)C)c3)CC2)n1,9.77
9,Cc1ccc2c(c1)C(=O)NCC1(CCN(C(=O)c3sccc3C)CC1)O2,-11.7
10,Cc1ccc(CN(C)C(=O)c2cc3c(c(S(N)(=O)=O)c2)CCC3)o1,-52.5
11,CC1COc2ccccc2N1C(=O)c1ccc(=O)n(C)c1 (stereo not drawn),-3.42
12,CNC(=O)COc1cccc(CNCc2c(C)noc2C)c1,-10.3
13,CC(=O)N1CCC2(CCN(CC3CCCCC3)C2)CC1,2.05
14,Cc1cc(NC(=O)CN2CCCC2Cn2nc(C)nc2C)n(C)n1 (stereo not drawn),-2.49
15,O=C(c1n[nH]c2c1CN(C1CCOC1)CC2)N1CCCC1 (stereo not drawn),-1.07
16,COCC(=O)N1CCCC1c1cccc(Cc2ccccc2F)n1 (stereo not drawn),-37.7
17,CSc1[nH]c(=O)c(C(=O)N2CCCC2C2CCCC2)cc1C#N (stereo not drawn),5.58
18,COc1c(CNCc2ccccc2-n2ccnc2)c(C)nn1C,18.7
19,CCS(=O)(=O)N1CCC2(CCN(Cc3ccc(C)o3)C2)C1 (stereo not drawn),-116
20,O[C@H]1CCN(CC2CC2)[C@H]1Cc1ccncc1,0.165
21,N#Cc1ccc(NC2CCN(CC(F)F)CC2)c(F)c1,-5.3
22,N#CCCn1cnc2c(Br)cccc2c1=O,4.65
23,O=C1NC[C@@]2(C(=O)O)CN(Cc3cccc(Oc4ccccc4)c3)C[C@@H]12,-5.65

row,SMILES,cytotoxicity at 10 µM [%]
1,COCCN(Cc1ccccn1)Cc1sccc1C,-3.6
2,Clc1cncc(NCc2cccc(COC3CCOCC3)c2)n1,14.6
3,COc1ccc2[nH]cc(C3CCN(CCC(N)=O)CC3)c2c1,-1.22
4,CCOC(=O)CNC(=O)NCc1cccn1Cc1ccccc1F,-2.24
5,CCN1CCN(C(=O)NCc2cc[nH]n2)CC1,-12.7
6,CNCc1ccc(OCc2ccc3c(c2)OCCO3)cc1,1.61
7,O=C1CCNc2cc3c(cc2CN1Cc1ccco1)OCO3,6.36
8,CSCCC(O)C(=O)N1CCN(Cc2cccc(Cl)c2)CC1 (stereo not drawn),6.48
9,COc1cccc(CN2CCC(c3cc(O)nc(C)n3)C2)c1 (stereo not drawn),-0.542
10,COCC(C)N(C)C(=O)c1nc(S(C)(=O)=O)n2ccccc12 (stereo not drawn),-11
11,Cc1noc2ncc(C(=O)N3CCCC3c3ccsc3)cc12 (stereo not drawn),-10.4
12,CCOCC1CN(c2ncc(F)cn2)Cc2cn(CC)nc21 (stereo not drawn),8.31
13,CCn1cc(S(=O)(=O)NCC(OC)c2cccc(Cl)c2)cn1 (stereo not drawn),10.1
14,CCc1ccc(NC(=O)N2C[C@@H]3C[C@H](C(=O)N4CCCC4)[C@H](C2)O3)cc1,-6.71
15,O=S(=O)(c1ccccc1)N1CCC[C@]2(C[C@@H](OCC3CC3)CO2)C1,-69.2
16,CCC1CN(C(=O)c2cnc(-c3cnn(C)c3)s2)CCO1 (stereo not drawn),8.79
17,c1ccc2oc(CN3CCCC3c3noc(C4CC4)n3)nc2c1 (stereo not drawn),-4.04
18,Cc1ccc(-c2nc(CCNCc3ccncc3)co2)cc1,-4.96
19,Cc1cnc(C)c(Oc2ccc(Cl)c(CN3CCCC3)c2Cl)n1,2.61
20,COc1ccc(N2CCN(C(=O)Cn3nccc3C)CC2(C)C)cc1,6.68
21,Cc1nnc(C2Cc3ccccc3CN2Cc2ncc(C(C)(C)C)o2)o1 (stereo not drawn),10
22,COCCOc1ccc(NC(=O)C2CC(=O)N(C)C2)cn1 (stereo not drawn),-5.31
23,Cc1cc(C(F)(F)F)nc(CCNC(C)Cn2cncn2)n1 (stereo not drawn),12

row,SMILES,cytotoxicity at 10 µM [%]
1,COc1ccc(NC(C)=O)c(N2CCN(C(C)=O)CC2)n1,-8.83
2,CCN1CCC(Cn2ccc3ccc(C(=O)OC)cc3c2=O)C1 (stereo not drawn),-9.09
3,O=C(COc1coc(CN2CCCC2)cc1=O)NCc1ccccc1Cl,-0.317
4,N#Cc1c(F)cccc1Nc1cnn(CC(=O)N2CCOCC2)c1,2.2
5,COc1c(F)cc(CN2CCC3(CC2)C(C(=O)O)CC(=O)N3C)cc1Cl (stereo not drawn),5.13
6,Cc1ccc(S(=O)(=O)N2CCCC3(CCCN3S(C)(=O)=O)C2)cc1F (stereo not drawn),2.05
7,CC(C)Oc1ncccc1CNC(=O)c1cnccn1,-10.2
8,COc1ccc(CN(C(=O)CCC(C)C)c2cnn(C)c2)c(OC)c1,-1.35
9,COc1cc(CO)ccc1OCc1nc(C(C)C)no1,6.3
10,CN1C(=O)CC(C(=O)O)C12CCN(c1ccc3c(n1)CCCC3)CC2 (stereo not drawn),2.78
11,O=C(NCc1ccccc1)NCc1nc(-c2ccncc2)n[nH]1,0.449
12,Cc1nc(NC(=O)C2CCCN(C(=O)C3CC3)C2)sc1C (stereo not drawn),3.71
13,O=C(CNC(=O)c1cnc2ccccc2c1O)NCCn1ccnc1,-3.02
14,Cc1ncccc1NC(=O)c1nc2c(n1C)CCN(C(=O)C1CC1)C2,-99.6
15,COCCCN1CC2(CCN(C(=O)c3ccc(=O)n(C)c3)CC2)CC1=O,-9.69
16,COCCC(=O)N1CCc2c(CNc3ncccn3)cncc2C1,9.05
17,Cn1ccc(CN2CCC(OCc3ccccc3)CC2)cc1=O,0.259
18,COc1ccc(OC)c(-n2cnnc2CN)c1,-4.4
19,Cc1ccc(S(=O)(=O)N2CCOCC2C#N)c(F)c1 (stereo not drawn),9.78
20,N#Cc1cccc(NC2CC(=O)N(C3Cc4ccccc4C3)C2)n1 (stereo not drawn),-141
21,CN1CCC(NC(=O)c2cc(F)cc(Cl)c2O)C1=O (stereo not drawn),3.09
